The test system of series [1] is HT-29. The series can be described thus: Antiproliferative activity against human HT-29 cells assessed as inhibition of cell viability measured after 72 hrs by MTT assay. In kind it is functional, cell-based. Particulars: HT-29, 72 h. The method in brief:
(§1)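 Cells kept at 37 °C, 5% CO₂ in RPMI 1640, L-15 or DMEM with 10% FBS and 1% penicillin-streptomycin. Plated at 2-4 × 10³ cells/well and dosed 24 h after plating. After 72 h exposure, MTT added for 2-4 h at 37 °C. Formazan dissolved in DMSO, absorbance read at 570 nm. IC50 is the mean of at least three independent experiments.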
(Formazan colour is commonly taken as a measure of viable cells.)

The subject of a further series is DLD-1. The series can be described thus: Antiproliferative activity against human DLD-1 cells assessed as inhibition of cell viability measured after 72 hrs by MTT assay. It counts as functional, cell-based. To be noted: DLD-1, 72 h. The gist of the method:
as §1

A short description of series [2]: Toxicity in Balb/c mouse xenografted with human HT-29 cells assessed as reduction in body weight at 30 mg/kg, po administered via gavage measured after 10 days. It counts as organism-based. To be noted: in vivo, 240 h, time 10 day. The method in brief:
(§2)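 Female BALB/c nude mice, 6–7 weeks old, injected subcutaneously with 8×10^6 HT29 cells. At about 100 mm³ average tumour volume, mice were randomised into groups (n=5). Dosing was daily oral gavage for 30 days in 10% DMSO/1% Tween-80/saline, with a vehicle group. Tumour size (calipers; 0.5 × shortest diameter² × longest diameter) and body weight were recorded every two days.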
On the technique in general: A xenograft is tissue or cells of one species grown in another, often human tumour cells in immunodeficient mice.

The test system of series [3] is HT-29. In words: Antitumour activity against human HT-29 cells xenografted in Balb/c mouse assessed as inhibition of tumour growth at 30 mg/kg, po administered via gavage for 30 days and measured every 2 days by vernier caliper analysis. In kind it is functional, organism-based. Particulars: time 30.0 day. The method in brief: as §2
Another series has as its system L02. The series can be described thus: Cytotoxicity against human L02 cells assessed as inhibition of cell viability at 0.625 to 40 uM measured after 72 hrs by MTT assay. In kind it is cell-based. Particulars: l02, 72 h, dose 0.625-40 µM. The method in brief:
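Cells were grown at 37 °C, 5% CO2, in medium with 10% FBS, and seeded at 2–4×10^3 cells/well. Compound was added 24 h after plating and left for 72 h. MTT (5 mg/mL stock) was then added for 2–4 h at 37 °C, formazan was dissolved in DMSO, and absorbance read at 570 nm. Values are means of at least three independent experiments.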

A further series deals with SW-620. In words: Antiproliferative activity against human SW-620 cells assessed as inhibition of cell viability measured after 72 hrs by MTT assay. In kind it is functional, cell-based. Particulars: SW-620, 72 h. The gist of the method:
as §1

The subject of a further series is HCT-116. The series can be described thus: Antiproliferative activity against human HCT-116 cells assessed as inhibition of cell viability measured after 72 hrs by MTT assay. In kind it is functional, cell-based. Particulars: HCT-116, 72 h. The method in brief:
as §1

A further series concerns HCT-15. The series can be described thus: Antiproliferative activity against human HCT-15 cells assessed as inhibition of cell viability measured after 72 hrs by MTT assay. It counts as functional, cell-based. Particulars: HCT-15, 72 h. The gist of the method: as §1
A further series is filed under the species Homo sapiens. In words: Inhibition of dimerization of N-terminal His6-tagged human c-Myc bHLHZip domain (353 to 439 residues)/Max(151 residues) (unknown origin) expressed in Escherichia coli BL21DE3 assessed as inhibition of c-Myc/Max/DNA complex formation at 20 uM preincubated with c-Myc/Max for 1.5 hrs followed by incubation with DNA oligo for 0.5 hrs by EMSA analysis relative to control. Particulars: time 2.0 hrs. The method in brief: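 Gel-shift used His-tagged Myc/Max complex (50 nM) with a biotinylated E-box duplex oligo (50 nM). Buffer was PBS pH 7.0 with 10 mM EDTA, 500 mM KCl, 30 mM MgCl2, 5% glycerol, 0.1% NP40, 1.5 mM DTT and 10% DMSO. Protein was preincubated with compound at 20 μM for 1.5 h at room temperature, then DNA was added for 0.5 h. Inhibition is relative to DMSO; three independent experiments.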
In general terms: Mobility shift assays separate free from complexed probe on a gel.

Series [4] in a line: Inhibition of dimerization of N-terminal His6-tagged human c-Myc bHLHZip domain (353 to 439 residues)/Max(151 residues) (unknown origin) expressed in Escherichia coli BL21DE3 measured after 1 hr by ELISA. The gist of the method:
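Myc bHLHZip (5.5 μg/well) was coated at 4 °C for 24 h in PBS pH 7.0 buffer (EDTA, KCl, MgCl2, glycerol, NP40, DTT), then blocked with 3% BSA for 2 h at 37 °C. Detection used rabbit anti-c-Myc, HRP anti-rabbit and TMB, read at 450 nm.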

Each structure is given as a SMILES string. Calls of active or inactive are those of the source. The calls are words filed in the database; no cut-off is given here. A value given as a limit tells only on which side of the number the result lay.

What is called IC50 is the concentration that inhibits the measured activity by half. By inhibition is commonly meant the change of the read-out against control, counted positive when it falls.

On to `O=c1[nH]cc(F)c(=O)[nH]1` [FLUOROURACIL], for which the IC50 stood at 13.4 µM with HT-29 [1]; 11.4 µM with DLD-1; 15.3 µM in the series with SW-620; 12.3 µM in the series with HCT-116; 10.9 µM with HCT-15. In addition, the Activity entry (in series [2]; in the series on L02) was “Toxic” each time. The result in the series on HT-29 [3] was Active.
Consider `COc1cc(Oc2cccc(Nc3ccccc3)c2)cc(OC)c1CNC12CC3CC(CC(C3)C1)C2`, for which the IC50 is 3.53 µM with HT-29 [1]; 7.37 µM in the series with DLD-1; > 20 µM in the series with SW-620; > 20 µM in the series with HCT-116; 147 µM in [4]; 6.51 µM with HCT-15. The inhibition in the series listed under Homo sapiens came to 12.6%.
As for `CCN1CCN(Cc2c(OC)cc(Oc3cccc(Nc4ccccc4)c3)cc2OC)CC1`, the IC50 is > 20 µM in the series on HT-29 [1]; > 20 µM in the series on DLD-1; > 20 µM with SW-620; > 20 µM in the series on HCT-116; > 150 µM in [4]; 5.09 µM with HCT-15. The inhibition in the series filed under Homo sapiens was 8.9%.
As for `COc1cc(Oc2cccc(Nc3ccccc3)c2)cc(OC)c1CNCCc1ccc(O)cc1`, the IC50 came out at 2.93 µM with HT-29 [1]; 4.03 µM with DLD-1; 12.7 µM in the series on SW-620; 15.7 µM in the series with HCT-116; 83 µM in series [4]; 6.14 µM in the series on HCT-15. The inhibition in the series filed under Homo sapiens was determined as 51.7%.
Consider `COc1cc(Oc2cccc(Nc3ccccc3)c2)cc(OC)c1CNC1CC1`, for which the IC50 was 12.3 µM with HT-29 [1]; > 20 µM with DLD-1; > 20 µM in the series on SW-620; > 20 µM in the series on HCT-116; > 150 µM in series [4]; 6.14 µM with HCT-15. In addition, the inhibition in the series listed under Homo sapiens amounted to 1.7%.
Consider `COc1cc(Oc2cccc(Nc3ccccc3)c2)cc(OC)c1CNCCc1ccccc1`, for which the IC50 in the series on HT-29 [1] worked out at 6.06 µM; with DLD-1 it was 6.77 µM; in the series with SW-620, 11.6 µM; with HCT-116, 13.6 µM; in [4] it was 96 µM; with HCT-15 it was 6.14 µM. The inhibition in the series listed under Homo sapiens was 45.1%.
With `COc1ccc(CNCc2c(OC)cc(Oc3cccc(Nc4ccccc4)c3)cc2OC)cc1`, the IC50 is 1.89 µM in the series with HT-29 [1]; 1.91 µM in the series with DLD-1; 6.97 µM in the series on SW-620; 2.62 µM in the series on HCT-116; 86 µM in series [4]; 2.65 µM with HCT-15. In addition, in the series listed under Homo sapiens, the inhibition was 48.7%.

The record behind these values is ChEMBL document CHEMBL4765310, “Discovery of 4-(3,5-dimethoxy-4-(((4-methoxyphenethyl)amino)methyl)phenoxy)-N-phenylaniline as a novel c-myc inhibitor against colorectal cancer in vitro and in vivo” (Eur J Med Chem, 2020).
